“And” between values parts separate entries of the source, which are not always exact repeats. Equal entries are not always repeated.
Legend:
[1] = The ratio of AzT-taxol/tubulin covalently bound after irradiation at initial ratio of 4.0
Outline: (§1)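 Tubulin (5 μM) with [3H]AzB-taxol at varied initial ratios, 20 min at 37 °C in Pipes/EGTA/MgSO4/DTT/GTP buffer pH 6.9, then irradiated 20 min at 300 nm. Centrifuged at 40000g, 10 min, 37 °C. Pellet washed repeatedly with 50% ethanol, dissolved in 0.1 M NaOH. Covalent mol/mol from radioactivity and protein.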

[2] = tested on: Tubulin (Bos taurus); experiment: The inhibition of photoincorporation of AzB-taxol into tubulin was evaluated in the presence of 7.5 uM of taxol; Complete inhibition
[3] = tested on: Tubulin (Bos taurus); experiment: The photoincorporation of [3H]AzB-taxol into tubulin was evaluated by preirradiation of the compound
[4] = tested on: Tubulin (Bos taurus); experiment: The incorporation of [3H]AzB-taxol into tubulin was evaluated after irradiation with 350 nM lamp
[5] = The ratio of […]/tubulin noncovalently bound […] at initial ratio of 4.0
Outline: (§2)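 Noncovalent binding without irradiation: 5 μM tubulin with varied [3H]AzB-taxol, 20 min at 37 °C. Centrifuged at 40000g; pellets washed with buffer, recentrifuged and dissolved in 0.1 M NaOH. Bound mol/mol from protein and radioactivity.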

[6] = The ratio of AzT-taxol/tubulin covalently bound after irradiation at initial ratio of 1.0; outline: as §1
[7] = The ratio of AzT-taxol/tubulin covalently bound after irradiation at initial ratio of 0.5; outline: as §1
[8] = The ratio of […]/tubulin noncovalently bound […] at initial ratio of 1.0; outline: as §2
[9] = tested on: Tubulin (Bos taurus); experiment: The incorporation of [3H]AzB-taxol into tubulin was evaluated after irradiation with 300 nM lamp
[10] = tested on: Tubulin alpha chain (Bos taurus); experiment: The photoincorporation of [3H]AzB-taxol into alpha-subunit of tubulin was evaluated at initial ratio of 1.0
[11] = The ratio of AzT-taxol/tubulin noncovalently bound after irradiation at initial ratio of 0.5; details: in the assay text read “before irradiation” for “after irradiation”; outline: as §2
[12] = biological target: Tubulin beta chain (Sus scrofa) (UniProt P02554); experiment: The photoincorporation of [3H]AzB-taxol into beta-subunit of tubulin was evaluated at initial ratio of 0.5
Tubulin beta chain (Sus scrofa), sequence (P02554 whole entry, looked up): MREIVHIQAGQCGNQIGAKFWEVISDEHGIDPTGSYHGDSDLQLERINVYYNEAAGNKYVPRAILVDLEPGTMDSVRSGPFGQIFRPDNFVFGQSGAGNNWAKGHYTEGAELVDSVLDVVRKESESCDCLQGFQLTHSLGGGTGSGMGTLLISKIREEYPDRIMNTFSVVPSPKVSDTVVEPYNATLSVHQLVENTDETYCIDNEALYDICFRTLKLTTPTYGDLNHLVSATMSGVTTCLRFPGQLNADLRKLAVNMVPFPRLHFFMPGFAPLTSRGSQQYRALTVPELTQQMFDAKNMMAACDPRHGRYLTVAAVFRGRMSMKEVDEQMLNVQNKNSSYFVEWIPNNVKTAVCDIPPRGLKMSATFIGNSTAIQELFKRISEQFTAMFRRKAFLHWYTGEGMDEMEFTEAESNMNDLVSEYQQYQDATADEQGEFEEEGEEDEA

[13] = The ratio of AzT-taxol/tubulin noncovalently bound […] at initial ratio of 3.0; outline: as §2
[14] = The ratio of AzT-taxol/tubulin covalently bound after irradiation at initial ratio of 2.0; outline: as §1
[15] = tested on: Tubulin (Bos taurus); experiment: The photoincorporation of [3H]AzB-taxol into tubulin was evaluated from polymerized tubulin
[16] = The ratio of AzT-taxol/tubulin covalently bound after irradiation at initial ratio of 3.0; outline: as §1
[17] = tested on: Tubulin (Bos taurus); experiment: The incorporation of [3H]AzB-taxol into tubulin was evaluated after irradiation with 254 nM lamp
[18] = tested on: Tubulin (Bos taurus); experiment: The photoincorporation of [3H]AzB-taxol into tubulin was evaluated from unpolymerized tubulin on ice
[19] = biological target: Tubulin alpha chain (Sus scrofa) (UniProt P02550); experiment: The photoincorporation of [3H]AzB-taxol into alpha-subunit of tubulin was evaluated at initial ratio of 0.5
Tubulin alpha chain (Sus scrofa), sequence (P02550 whole entry, looked up): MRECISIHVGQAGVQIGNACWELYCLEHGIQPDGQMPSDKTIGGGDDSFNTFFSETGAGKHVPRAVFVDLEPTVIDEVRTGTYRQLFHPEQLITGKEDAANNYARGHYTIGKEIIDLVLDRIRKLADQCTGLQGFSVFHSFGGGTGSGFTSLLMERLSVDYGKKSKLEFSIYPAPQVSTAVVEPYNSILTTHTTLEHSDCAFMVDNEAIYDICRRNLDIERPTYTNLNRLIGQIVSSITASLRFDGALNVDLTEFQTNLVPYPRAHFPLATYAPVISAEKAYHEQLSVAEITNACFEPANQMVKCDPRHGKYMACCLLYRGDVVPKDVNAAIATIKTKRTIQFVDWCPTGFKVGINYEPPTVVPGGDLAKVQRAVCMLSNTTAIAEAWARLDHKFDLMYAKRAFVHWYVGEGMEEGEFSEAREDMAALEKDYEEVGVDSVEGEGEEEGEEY
Outline: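 Tubulin (5 μM) with [3H]AzB-taxol at the stated initial ratio, 20 min at 37 °C, then irradiated 20 min at 300 nm. Ethanol-washed precipitate run on SDS-PAGE (7.5% running gel, 3% stacking gel) and stained with Coomassie. α- and β-bands excised, dissolved in 30% H2O2 at 65 °C and counted; results are % of incorporation per subunit, n = 2–3 experiments.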

[20] = The ratio of AzT-taxol/tubulin noncovalently bound […] at initial ratio of 2.0; outline: as §2
[21] = tested on: Tubulin (Bos taurus); experiment: The photoincorporation of [3H]AzB-taxol into tubulin was evaluated by incubation in dark
[22] = biological target: Tubulin beta chain (Sus scrofa) (UniProt P02554); experiment: The photoincorporation of [3H]-AzB-taxol into beta-subunit of tubulin was evaluated at initial ratio of 1.0
[23] = tested on: Tubulin (Bos taurus); experiment: The photoincorporation of [3H]AzB-taxol into tubulin was evaluated from tubulin in 8M urea

## CC(=O)O[C@H]1C(=O)[C@@]2(C)C([C@H](OC(=O)c3ccccc3)[C@]3(O)C[C@H](OC(=O)[C@H](O)C(NC(=O)c4ccc(N=[N+]=[N-])cc4)c4ccccc4)C(C)=C1C3(C)C)[C@]1(OC(C)=O)CO[C@@H]1C[C@@H]2O (stereo partly drawn)
[1]
  Ratio: 0.24
[2]
  Incorporated: Complete inhibition
[3]
  Amount incorporated (M (M of tubulin)-1): 0.016
[4]
  Amount incorporated (M (M of tubulin)-1): 0.025
[5]
  Ratio: 1.19
[6]
  Ratio: 0.17
[7]
  Ratio: 0.13
[8]
  Ratio: 0.85
[9]
  Amount incorporated (M (M of tubulin)-1): 0.12
[10]
  Incorporated: 14%
[11]
  Ratio: 0.5
[12]
  Incorporated: 80% and 81%
[13]
  Ratio: 1.2
[14]
  Ratio: 0.23
[15]
  Amount incorporated (M (M of tubulin)-1): 0.15
[16]
  Ratio: 0.23
[17]
  Amount incorporated (M (M of tubulin)-1): 0.13
[18]
  Amount incorporated (M (M of tubulin)-1): 0.03
[19]
  Incorporated: 20% and 19%
[20]
  Ratio: 1.22
[21]
  Amount incorporated (M (M of tubulin)-1): 0.008
[22]
  Incorporated: 86%
[23]
  Amount incorporated (M (M of tubulin)-1): 0.015

From ChEMBL document CHEMBL1127780, “Synthesis of a photoaffinity taxol analogue and its use in labeling tubulin” (J Med Chem, 1994)
